From PubChem
Shown is part of a subset that was picked to be rich in hits.
UCH37 inh = inhibitors of human UCH37 deubiquitinase, primary screen, biochemical, Ub-AMC cleavage, fluorescence; AID 588478, 2011; purified proteasome/UCH37; 330,000 compounds, 0.33% hits; Ubiquitin carboxyl-terminal hydrolase isozyme L5 (Homo sapiens), Q9Y5K5; inhibition, % (concentration not given with the values);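 active = mean inhibition over replicate wells above about 20%, limit read from the data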;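 note: 0% = compound-free wells with enzyme and 100% = wells lacking proteasome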
Target sequence (Q9Y5K5 whole entry, looked up): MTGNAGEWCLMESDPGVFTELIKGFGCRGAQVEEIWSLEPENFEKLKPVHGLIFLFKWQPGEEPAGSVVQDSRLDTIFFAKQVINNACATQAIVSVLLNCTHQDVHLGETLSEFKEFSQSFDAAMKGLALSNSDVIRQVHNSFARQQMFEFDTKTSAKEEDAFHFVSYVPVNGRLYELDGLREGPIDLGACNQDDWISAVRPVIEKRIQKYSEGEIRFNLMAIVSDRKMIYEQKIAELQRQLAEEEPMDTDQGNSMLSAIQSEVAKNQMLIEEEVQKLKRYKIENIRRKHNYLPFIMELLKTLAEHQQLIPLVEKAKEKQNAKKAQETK
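Material: human UCH37 enzyme supplied as purified proteasome complex / Amount: 0.15 nM proteasome as dispensed / Buffer or medium: pH 7.4 Tris-HCl (50 mM) with ovalbumin, ATP-MgCl2, DTT / Times: preincubation 30 min, reaction 25 min, room temperature / Technique: AMC fluorescence from Ub-AMC cleavage, excitation 355 nm, emission 460 nm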
CHOP inh = inhibitors of CHOP promoter induction, primary screen, cell-based, unfolded protein response, luciferase reporter. CHO-K1 CHOP-promoter luciferase, tunicamycin-induced, 15-18 h. inhibition, % at 10 µM. 220,000 compounds, 3.8% hits;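 active = compounds that reduced the stress-induced luciferase reporter signal by more than about 70% of percent inhibition, limit read from the data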;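 note: 0% = tunicamycin plus vehicle and 100% = wells without tunicamycin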
CTSL1 counter = Fasciola hepatica cathepsin L1 inhibitors, primary screen, counter-screen for PFM18AAP inhibitor project, biochemical, QFRET, fluorogenic peptide substrate; recombinant F. hepatica cathepsin L1, Z-Leu-Arg-MCA fluorescence; inhibition, % at 5.96 µM; 300,000 compounds, 0.49% hits; AID 1906, 2009;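 active = inhibition above the mean of all tested compounds plus 3 SD, set per screening campaign, cut at about 17% in these data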;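 note: 0% = plate median of test compound wells and 100% = 1 µM Z-Phe-Ala-diazomethylketone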
CHOP UPR activ = activators of apoptotic CHOP UPR arm, primary screen, cell-based, CHO-CHOP luciferase reporter, luminescence, uHTS. UPR activation; percent of tunicamycin response over DMSO baseline. activation, % at 10 µM. 330,000 compounds, 0.34% hits;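 active = at 10 µM dose, activation of 40% or more, normalized to positive control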;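 note: 100% = tunicamycin at 10 µg/mL and 0% = DMSO alone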
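Assay system: CHO cells with stable CHOP pathway luciferase reporter; Buffer or medium: F12 plus 10% serum; Times: 16-18 h cell attachment, then 6 h compound exposure, 37 °C; Signal: luciferase luminescence; Read-out basis: percent activation relative to tunicamycin control; Control set: tunicamycin high control, DMSO low control.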
UPR XBP1 act = activators of adaptive XBP1 UPR arm, primary screen, cell-based, CHO-XBP1 luciferase reporter, luminescence, uHTS; IRE1-XBP1 UPR activation; percent of tunicamycin response, DMSO as zero; activation, % at 20 µM; 330,000 compounds, 0.33% hits; AID 463104, 2010;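 active = versus positive control, 20 µM dose yields 30% or more activation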;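 note: 100% = tunicamycin at 10 µg/mL and 0% = DMSO only wells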
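assay system = CHO-XBP1 luciferase reporter cells | amount = 1000 cells/well | buffer or medium = F12 plus 10% FBS | compound dosing = single point, 20 µM final compound, 1% DMSO | incubation = 16-18 h cell attachment at 37 °C, then 6 h compound exposure | detection = Steady-Glo luminescence read | controls = tunicamycin 10 µg/mL and vehicle-only wells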
XBP1 UPR conf = IRE1-XBP1 UPR arm activators, confirmation, cell-based, CHO-XBP1 luciferase reporter, luminescence, single concentration; shares compounds with UPR XBP1 act; activation, % at 20 µM; 1,000 compounds, 63% hits;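 active = reporter signal at least 30% of the positive control's activation in two or more of four replicate wells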;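 note: plate controls were DMSO negative control for no effect and tunicamycin 10 µg/mL positive control for full effect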
The depositor's hits bear a star.

How did O=S(=O)(NC1CCCCC1Nc1ccc(Cl)cc1)c1ccccc1 (stereo unspecified) do in these assays?
UCH37 inh: 3; CHOP inh: 51; CTSL1 counter: -2; CHOP UPR activ: 3; UPR XBP1 act: -3

How did COc1ccccc1-c1cc(-c2ccccc2)nc(SC(C(N)=O)c2ccccc2)c1C#N (stereo unspecified) do in these assays?
UCH37 inh: -10; CHOP inh: 76*; CTSL1 counter: 0; CHOP UPR activ: 13; UPR XBP1 act: 70*; XBP1 UPR conf: 46*

How did Cc1ccc2c(=O)[nH]c(Nc3nc(C)cc(-c4ccccc4)n3)nc2c1 do in these assays?
UCH37 inh: 4; CHOP inh: 42; CTSL1 counter: -1; CHOP UPR activ: 8; UPR XBP1 act: 33*; XBP1 UPR conf: 43*

How did CCOC(=O)C1=C(O)/C(=C/c2cn(CC(=O)NCC3CCCO3)c3ccccc23)SC1=Nc1ccc(C)cc1 (stereo unspecified) do in these assays?
UCH37 inh: 8; CTSL1 counter: 5; CHOP UPR activ: 23; UPR XBP1 act: 66*; XBP1 UPR conf: 31*

Results for O=C(NN=Cc1ccncc1)c1cc2ccccc2o1 ?
UCH37 inh: 6

How did CC(=NNC(=O)c1ccc(Cn2cc(Br)cn2)o1)c1cccc(NC(=O)C(C)C)c1 do in these assays?
UCH37 inh: 2

What do the screens show for `CC1(C)CC(=O)C(C=Nc2ccc(C(=O)c3ccccc3)cc2N=CC2=C(O)CC(C)(C)CC2=O)=C(O)C1`?
UCH37 inh: 5; CHOP inh: 53; CTSL1 counter: 1; CHOP UPR activ: 20; UPR XBP1 act: 180*; XBP1 UPR conf: 268*

Results for COc1ccc(Br)cc1-c1nc2c(c(=O)[nH]c(=O)n2Cc2ccccc2)n1C ?
UCH37 inh: 1; CTSL1 counter: -2; CHOP UPR activ: 1; UPR XBP1 act: 50*; XBP1 UPR conf: 65*

How did CCN(CC)S(=O)(=O)c1ccc(NN=Cc2ccccc2OCC(=O)O)c([N+](=O)[O-])c1 do in these assays?
UCH37 inh: 8

What do the screens show for `COCCn1c(=O)c2ccccc2c2ccccc2c1=O`?
UCH37 inh: 3; CHOP inh: 13; CTSL1 counter: 5; CHOP UPR activ: 1; UPR XBP1 act: 2

What do the screens show for `COCC(=O)NN=Cc1cccc(OC)c1OC/C=C/c1ccccc1`?
UCH37 inh: 1

What do the screens show for `Cc1cc(NC(=O)/C(C#N)=C/c2ccc(-c3ccc(SC(F)F)cc3)o2)n(-c2ccccc2)n1`?
UCH37 inh: -8; CHOP inh: 56; CTSL1 counter: 2; CHOP UPR activ: 36; UPR XBP1 act: 37*; XBP1 UPR conf: 34*

What do the screens show for `Cc1cccc(CCN2C(N(C)C)=NC[C@@H]2Cc2ccccc2)c1`?
UCH37 inh: 4; CHOP UPR activ: 0; UPR XBP1 act: -1

What do the screens show for `Cc1ccc(C2=Nc3ccc(Br)cc3C(c3ccncc3)=NN2)cc1`?
UCH37 inh: 5; CHOP inh: 31; CTSL1 counter: -2; CHOP UPR activ: 4; UPR XBP1 act: 37*; XBP1 UPR conf: 45*

How did CC(=O)Nc1sc(C)c(C)c1C(=O)OCC(=O)Nc1cccc(C)c1 do in these assays?
UCH37 inh: 2; CHOP UPR activ: 1; UPR XBP1 act: 37*; XBP1 UPR conf: 5
